Measured values pooled from the literature.
Protocols differ between the studies behind these lines.
Matrix: plasma
Route: oral

The bioavailability of `CC(=Nc1ccc(N=Cc2cnccn2)cc1)N(C)C` is reported as 12% (male Sprague-Dawley rat; 200 mg/kg).
With `CN1Cc2c(N)cccc2C(=O)N1C1CCC(=O)NC1=O` (stereo not shown) the bioavailability was 82.5% (male Sprague-Dawley rat; 3 mg/kg).
The bioavailability of `N#C[C@@]12C[C@@H]1[C@@H](n1cnc3c(N[C@@H](C4CCC4)C4CC4)nc(I)nc31)[C@H](O)[C@@H]2O` is reported as 7.18% (male Wistar rat; 1 mg/kg).
For `O=C(C=Cc1ccccc1)Nc1cc(-c2ccnc(N3CCC(O)CC3)c2)ccn1`, the bioavailability was roughly 38.5% (female Sprague-Dawley rat; 50 mg/kg).
With `CC(=O)CC(=O)C1CC(C)C(=O)C1=O` (stereo not shown) the bioavailability was 100% (male Sprague-Dawley rat; 100 mg/kg).
`Nc1ccc(/C=C/C(=O)NCc2cc3cc(-c4ccc(C(=O)N5CCC(F)(F)CC5)cc4)cc(-c4ccc(F)cc4)c3o2)cn1` has a bioavailability of 19.6% (rat; 3 mg/kg).
`Cc1c(C(=O)O)ccc2c3n(nc12)[C@@H]1[C@H](C3)N(CC2CC2)[C@@]2(C(=O)Nc3cc(Cl)ccc32)[C@H]1c1cccc(Cl)c1F` gave a bioavailability of 55% (male rat; 2 mg/kg).
For `O=C1CC[C@H](N2Cc3cc(N4CCN(CC5CCN(c6ccc([C@@H]7c8ccc(O)cc8CC[C@@H]7c7ccccc7)cc6)CC5)CC4)ccc3C2=O)C(=O)N1`, the bioavailability was 24.2% (female Sprague-Dawley rat; 20 mg/kg).
With `CC(/C=C/C=C(\C)C(=O)O)=C\C=C\C=C(C)\C=C\C=C(/C)C(=O)O` the bioavailability was 55 to 66% (female Wistar rat; 20 mg/kg).
`CC1(CN)CCN(c2cnc3c(Sc4ccncc4Cl)n[nH]c3n2)CC1` gave a bioavailability of 42.5% (male Sprague-Dawley rat; 10 mg/kg).
